Measured values: ChEMBL document CHEMBL3232890, “Novel structural hybrids of pyrazolobenzothiazines with benzimidazoles as cholinesterase inhibitors” (Eur J Med Chem, 2014)
Where a name gives a salt, the structure may show the parent alone.

How the values were obtained:
[1] = Inhibition of electric eel AChE type VI-S using acetylthiocholine iodide as substrate preincubated with enzyme for 10 mins prior to substrate challenge for 15 mins by Ellman's method; design: species or system Electrophorus electricus
Method in brief: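 Enzyme was EeAChE at 0.5 U/mg or equine BuChE at 3.4 U/mg, diluted in Tris-HCl with 0.1% BSA. Eight to ten serial dilutions were preincubated for 10 min at 25 °C, then incubated for 15 min at 25 °C, and read at 405 nm in triplicate. IC50 came from linear regression.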

[2] = molecular target: Cholinesterase (Equus caballus, UniProt P81908); test: Inhibition of BuChE in equine serum using butyrylthiocholine chloride as substrate preincubated with enzyme for 10 mins prior to substrate challenge for 15 mins by Ellman's method
[3] = molecular target: Cholinesterase (Equus caballus) (UniProt P81908); test: Inhibition of BuChE in equine serum using butyrylthiocholine chloride as substrate at 500 uM preincubated with enzyme for 10 mins prior to substrate challenge for 15 mins by Ellman's method
Method in brief: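 The compound was added from DMSO (1% final) at 0.5 mM final. Enzyme and compound were preincubated for 10 min at 25 °C, then incubated for 15 min at 25 °C, and absorbance was read at 405 nm. Blanks lacked enzyme or substrate.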

Chain of Cholinesterase (P81908 whole entry): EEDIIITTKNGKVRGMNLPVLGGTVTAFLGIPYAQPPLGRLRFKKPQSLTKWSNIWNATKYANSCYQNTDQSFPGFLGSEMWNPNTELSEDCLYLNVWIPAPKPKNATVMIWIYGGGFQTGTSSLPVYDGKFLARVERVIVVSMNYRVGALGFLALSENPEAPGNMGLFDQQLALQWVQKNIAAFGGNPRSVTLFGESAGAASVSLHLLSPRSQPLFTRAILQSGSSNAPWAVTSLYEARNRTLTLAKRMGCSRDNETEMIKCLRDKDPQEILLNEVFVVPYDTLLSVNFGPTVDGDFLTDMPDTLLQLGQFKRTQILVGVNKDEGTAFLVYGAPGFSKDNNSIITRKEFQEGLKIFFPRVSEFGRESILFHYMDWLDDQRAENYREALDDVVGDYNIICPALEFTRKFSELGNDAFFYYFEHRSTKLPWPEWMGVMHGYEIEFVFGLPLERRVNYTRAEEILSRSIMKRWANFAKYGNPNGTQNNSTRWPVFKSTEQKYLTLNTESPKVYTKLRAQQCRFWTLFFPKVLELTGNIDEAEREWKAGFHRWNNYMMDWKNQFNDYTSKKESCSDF
Chain of Cholinesterase (Equus caballus) (P81908 whole entry): as above

Compound: Cc1ccc2[nH]c(-c3ccc(-n4nc5c(c4C)N(C)S(=O)(=O)c4ccccc4-5)cc3)nc2c1
- IC50 [1]: 7.53 µM
- IC50 [2]: 0.041 µM

Compound: Cc1cc2nc(-c3ccc(-n4nc5c(c4-c4ccccc4)N(C)S(=O)(=O)c4ccccc4-5)cc3)[nH]c2cc1C
- IC50 [1]: 3.82 µM
- inhibition [3]: 34.1%

Compound: CN1c2c(nn(-c3ccc(-c4nc5cc(C(=O)O)ccc5[nH]4)cc3)c2-c2ccccc2)-c2ccccc2S1(=O)=O
- IC50 [1]: 6.11 µM
- IC50 [2]: 4.62 µM

Compound: CCOC(=O)c1ccc2[nH]c(-c3ccc(-n4nc5c(c4C)N(C)S(=O)(=O)c4ccccc4-5)cc3)nc2c1
- IC50 [1]: 0.993 µM
- inhibition [3]: 29.5%

Compound: CN1c2c(nn(-c3ccc(-c4nc5cc(Cl)ccc5[nH]4)cc3)c2-c2ccccc2)-c2ccccc2S1(=O)=O
- IC50 [1]: 3.02 µM
- IC50 [2]: 9.94 µM

Compound: CCOC(=O)c1ccc2[nH]c(-c3ccc(-n4nc5c(c4-c4ccccc4)N(C)S(=O)(=O)c4ccccc4-5)cc3)nc2c1
- IC50 [1]: 0.013 µM
- IC50 [2]: 0.18 µM

Compound: Cc1ccc2[nH]c(-c3ccc(-n4nc5c(c4-c4ccccc4)N(C)S(=O)(=O)c4ccccc4-5)cc3)nc2c1
- IC50 [1]: 0.122 µM
- inhibition [3]: 31.8%

Compound: CN1c2c(nn(-c3ccc(-c4nc5cc([N+](=O)[O-])ccc5[nH]4)cc3)c2-c2ccccc2)-c2ccccc2S1(=O)=O
- IC50 [1]: 7.94 µM
- inhibition [3]: 30.7%

Compound: CN(C)C(=O)Oc1cccc([N+](C)(C)C)c1 [NEOSTIGMINE]
- IC50 [1]: 22.2 µM
- IC50 [2]: 49.6 µM

Compound: COc1cc2c(cc1OC)C(=O)C(CC1CCN(Cc3ccccc3)CC1)C2 (configuration not stated) [DONEPEZIL HYDROCHLORIDE]
- IC50 [1]: 0.032 µM

Compound: CN1c2c(nn(-c3ccc(-c4nc5ccccc5o4)cc3)c2-c2ccccc2)-c2ccccc2S1(=O)=O
- IC50 [1]: 0.054 µM
- inhibition [3]: 36.5%

Compound: Cc1c2c(nn1-c1ccc(-c3nc4ccccc4o3)cc1)-c1ccccc1S(=O)(=O)N2C
- IC50 [1]: 6.92 µM
- IC50 [2]: 0.017 µM

Compound: CN1c2c(nn(-c3ccc(-c4nc5cc(Br)ccc5[nH]4)cc3)c2-c2ccccc2)-c2ccccc2S1(=O)=O
- IC50 [1]: 6.9 µM
- IC50 [2]: 3.23 µM

Compound: CN1c2c(nn(-c3ccc(-c4nc5cncnc5[nH]4)cc3)c2-c2ccccc2)-c2ccccc2S1(=O)=O
- IC50 [1]: 5.22 µM
- IC50 [2]: 1.33 µM

Compound: Cc1c2c(nn1-c1ccc(-c3nc4cc([N+](=O)[O-])ccc4[nH]3)cc1)-c1ccccc1S(=O)(=O)N2C
- IC50 [1]: 0.492 µM
- inhibition [3]: 38.5%

Compound: Cc1c2c(nn1-c1ccc(-c3nc4cc(Cl)ccc4[nH]3)cc1)-c1ccccc1S(=O)(=O)N2C
- IC50 [1]: 1.02 µM
- inhibition [3]: 38.7%

Compound: Cc1c2c(nn1-c1ccc(-c3nc4cc(Br)ccc4[nH]3)cc1)-c1ccccc1S(=O)(=O)N2C
- IC50 [1]: 0.541 µM
- IC50 [2]: 0.049 µM

Compound: COc1ccc2[nH]c(-c3ccc(-n4nc5c(c4-c4ccccc4)N(C)S(=O)(=O)c4ccccc4-5)cc3)nc2c1
- IC50 [1]: 7.13 µM
- inhibition [3]: 37.3%

Compound: CN1c2c(nn(-c3ccc(-c4nc5ccccc5[nH]4)cc3)c2-c2ccccc2)-c2ccccc2S1(=O)=O
- IC50 [1]: 0.011 µM
- IC50 [2]: 0.043 µM

Compound: Cc1c2c(nn1-c1ccc(-c3nc4cc(C(=O)O)ccc4[nH]3)cc1)-c1ccccc1S(=O)(=O)N2C
- IC50 [1]: 1.13 µM
- IC50 [2]: 0.026 µM

Compound: Cc1c2c(nn1-c1ccc(-c3nc4cncnc4[nH]3)cc1)-c1ccccc1S(=O)(=O)N2C
- IC50 [1]: 1.95 µM
- inhibition [3]: 35.5%

Compound: Cc1cc2nc(-c3ccc(-n4nc5c(c4C)N(C)S(=O)(=O)c4ccccc4-5)cc3)[nH]c2cc1C
- IC50 [1]: 0.041 µM
- IC50 [2]: 0.273 µM

Compound: Cc1c2c(nn1-c1ccc(-c3nc4ccccc4[nH]3)cc1)-c1ccccc1S(=O)(=O)N2C
- IC50 [1]: 2.91 µM
- IC50 [2]: 0.043 µM

Compound: COc1ccc2[nH]c(-c3ccc(-n4nc5c(c4C)N(C)S(=O)(=O)c4ccccc4-5)cc3)nc2c1
- IC50 [1]: 1.14 µM
- IC50 [2]: 6.92 µM
